Source: PubChem BioAssay
KDM4C inh: inhibitors of GASC-1 (KDM4C) histone demethylase, primary screen, biochemical, single concentration HTS; Lysine-specific demethylase 4C (Homo sapiens), Q9H3R0; GST-KDM4C 2-372, H3K9me3 peptide, LANCE TR-FRET; 96,000 tested, 0.15% active; inhibition, % at 12.5 µM;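 active = mean replicate inhibition above about 25%, with at least 55% of replicates also reaching it, limit read from the data, passing the limit was not always enough; inconclusive = only one of those two conditions met; inactive = neither condition met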
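Test system: N-terminal GST-fused human GASC-1 (KDM4C) fragment, residues 2-372; quantity: GASC-1 enzyme at 10 nM final in reaction; dosing: single dose; schedule: 30 min demethylation and 1 h detection at room temperature; signal: LANCE TR-FRET, excitation 340 nm, emissions 618 and 671 nm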
IDH1 mut inh: inhibitors of IDH1 R132H reductase, primary screen, biochemical, plate reader, single point; Isocitrate dehydrogenase [NADP] cytoplasmic (Homo sapiens), O75874; diaphorase/resazurin fluorescence, 60 min; inhibition, % at 10 µM; 70,000 tested, 0.18% active; AID 624101, 2012; in the data active = inhibition above about 34%; inconclusive = no clear call, values can overlap the other calls; inactive = below about 11%
Target sequence (O75874 whole entry R132H): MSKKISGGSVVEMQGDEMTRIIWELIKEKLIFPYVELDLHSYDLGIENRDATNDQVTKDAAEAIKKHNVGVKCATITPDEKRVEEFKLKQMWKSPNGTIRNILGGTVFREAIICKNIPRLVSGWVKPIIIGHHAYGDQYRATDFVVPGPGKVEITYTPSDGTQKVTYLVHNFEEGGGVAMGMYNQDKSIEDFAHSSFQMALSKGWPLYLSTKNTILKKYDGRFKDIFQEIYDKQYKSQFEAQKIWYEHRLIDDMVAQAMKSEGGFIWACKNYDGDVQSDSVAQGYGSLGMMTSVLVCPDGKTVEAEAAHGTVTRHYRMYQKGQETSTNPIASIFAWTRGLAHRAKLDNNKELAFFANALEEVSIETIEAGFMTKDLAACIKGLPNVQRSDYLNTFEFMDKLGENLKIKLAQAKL
Pf Dd2 growth: P. falciparum Dd2 growth inhibitors, primary screen, SYBR Green fluorescence, single dose replicates | activity change, % at 10 µM | 94,000 tested, 2.3% active | 72 h; active compounds read low; in the data active = activity change below about -80%; inconclusive = no clear call, values can overlap the other calls
Large screens that a line does not name were inactive. The full list was thinned out, with hits kept by preference.

O=C(C[C@@H]1C=C[C@H](NC(=O)c2cccc(F)c2)[C@@H](CO)O1)NCc1ccccc1	none
COc1ccc(NC(=O)N(C)C[C@H]2OCc3ccccc3-c3c(n(C)c4ccccc34)C(=O)N([C@@H](C)CO)C[C@H]2C)c(OC)c1	Pf Dd2 growth -89 (no result: IDH1 mut inh)
C[C@H]1CCCCO[C@H](CN(C)S(=O)(=O)c2ccc(F)cc2)[C@@H](C)CN([C@@H](C)CO)C(=O)c2cc(NC(=O)c3ccccc3)ccc2O1	none (no result: IDH1 mut inh)
C[C@H]1CN([C@@H](C)CO)S(=O)(=O)c2ccc(-c3cncnc3)cc2O[C@@H]1CN(C)C(=O)Cc1ccccc1	none
CCC(=O)N1CCC2(CC1)CN(S(=O)(=O)c1ccccc1)[C@H](CO)c1[nH]c3cc(OC)ccc3c12	Pf Dd2 growth -86 (no result: IDH1 mut inh)
O=C(C[C@@H]1CC[C@H]2[C@@H](COC[C@H](O)CN2S(=O)(=O)c2ccccc2F)O1)NCc1ccccc1F	none (no result: IDH1 mut inh)
C[C@@H]1CCCCO[C@H](CN(C)C(=O)Nc2ccc(F)cc2)[C@H](C)CN([C@@H](C)CO)C(=O)c2cc(NS(=O)(=O)c3cccs3)ccc2O1	Pf Dd2 growth -85 (no result: IDH1 mut inh)
CCCC#Cc1ccc2c(c1)O[C@@H](CN(C)C(=O)c1ccccc1F)[C@@H](C)CN([C@@H](C)CO)S2(=O)=O	Pf Dd2 growth -83
COC(=O)c1c(NC(=O)Cc2ccccc2[N+](=O)[O-])sc2c1CCCC2	none (no result: KDM4C inh, Pf Dd2 growth)
C[C@H]1CCCCO[C@@H](CN(C)S(=O)(=O)c2ccccc2)[C@@H](C)CN([C@@H](C)CO)C(=O)c2cc(NC(=O)c3ccccc3)ccc2O1	none
Cc1ccc(S(=O)(=O)N(C)C[C@@H]2OCCCC[C@H](C)Oc3ccc(NC(=O)Nc4ccc(F)cc4)cc3C(=O)N([C@H](C)CO)C[C@@H]2C)cc1	none
COCC(=O)Nc1ccc2c(c1)C(=O)N(C)C[C@@H](OC)[C@@H](C)CN(Cc1cccc(F)c1)[C@H](C)CO2	none
COc1ccc(NC(=O)N(C)C[C@H]2Oc3c(NC(=O)Nc4c(C)noc4C)cccc3C(=O)N([C@H](C)CO)C[C@H]2C)cc1	none
C[C@H](CO)N1C[C@H](C)[C@@H](CN(C)C(=O)Nc2ccc(C(F)(F)F)cc2)OCCCC[C@H](C)Oc2ccc(NS(=O)(=O)c3ccc(F)cc3)cc2C1=O	none (no result: IDH1 mut inh)
C[C@H](CO)N1C[C@H](C)[C@@H](CN(C)CC2CCCCC2)Oc2c(NC(=O)CCCCCC(=O)Nc3ccccc3N)cccc2C1=O	Pf Dd2 growth -88
C[C@@H]1CN([C@@H](C)CO)C(=O)Cc2cc(NC(=O)NC3CCCCC3)ccc2O[C@H]1CN(C)S(=O)(=O)c1cn(C)cn1	none
C[C@H]1CN([C@@H](C)CO)C(=O)c2cc(NS(=O)(=O)c3ccccc3)ccc2O[C@H]1CN(C)C(=O)Nc1ccc(C(F)(F)F)cc1	none
CC(C)C#Cc1ccc([C@@H]2[C@@H](C#N)N(C(=O)C3CCC3)[C@H]2CO)cc1	none (no result: IDH1 mut inh)
COc1ccc2c3c(n(C)c2c1)[C@@H](CO)N(Cc1ccc(F)cc1)CC31CCN(CC2CC2)CC1	Pf Dd2 growth -86 (no result: IDH1 mut inh)
C[C@@H]1CN([C@H](C)CO)C(=O)c2cc(NS(=O)(=O)c3ccccc3)ccc2O[C@@H](C)CCCCO[C@@H]1CN(C)S(=O)(=O)c1ccc(Cl)cc1	none
COc1ccc(NC(=O)N(C)C[C@H]2Oc3c(NC(=O)CCCCCC(=O)Nc4ccccc4N)cccc3C(=O)N([C@H](C)CO)C[C@@H]2C)cc1	none (no result: IDH1 mut inh)
C[C@@H]1CCCCO[C@H](CN(C)C(=O)Nc2ccc(C(F)(F)F)cc2)[C@@H](C)CN([C@@H](C)CO)C(=O)c2cc(NS(=O)(=O)c3ccccc3)ccc2O1	Pf Dd2 growth -84 (no result: IDH1 mut inh)
C[C@H]1CN([C@@H](C)CO)C(=O)c2cc(NC(=O)c3ccncc3)ccc2O[C@@H]1CN(C)Cc1ccc(C(=O)Nc2ccccc2N)cc1	Pf Dd2 growth -86.0 (no result: IDH1 mut inh)
COc1ccc(NC(=O)N(C)C[C@H]2Oc3c(NC(=O)CCCCCC(=O)Nc4ccccc4N)cccc3C(=O)N([C@@H](C)CO)C[C@H]2C)cc1	Pf Dd2 growth -89 (no result: IDH1 mut inh)
COc1ccc(NC(=O)N(C)C[C@H]2Oc3c(NC(=O)Nc4ccccc4)cccc3C(=O)N([C@@H](C)CO)C[C@H]2C)cc1	Pf Dd2 growth -89
Cc1ccc(S(=O)(=O)N(C)C[C@H]2OCCCC[C@@H](C)Oc3ccc(NC(=O)c4ccccc4)cc3C(=O)N([C@@H](C)CO)C[C@H]2C)cc1	none (no result: IDH1 mut inh)
COc1ccc2c3c([nH]c2c1)[C@@H](CO)N(S(=O)(=O)c1ccccc1)CC31CCN(C)CC1	none (no result: IDH1 mut inh)
O=C(c1cnccn1)N1CC(=O)N2[C@H](CO)[C@@H](c3ccc(C#CCc4ccccc4)cc3)[C@@H]2C1	none (no result: IDH1 mut inh)
COc1ccc2c3c([nH]c2c1)[C@H](CO)N(Cc1ccccc1Cl)CC31CN(C(C)=O)C1	Pf Dd2 growth -90 (no result: IDH1 mut inh)
O=C(C1CCC1)N1CC(=O)N2[C@H](CO)[C@@H](c3ccc(C#CCc4ccccc4)cc3)[C@@H]2C1	Pf Dd2 growth -86 (no result: IDH1 mut inh)
O=C(C[C@@H]1C=C[C@@H](NC(=O)CC2CC2)[C@H](CO)O1)NCc1ccccc1	none (no result: IDH1 mut inh)
COc1cccc(S(=O)(=O)Nc2ccc3c(c2)C(=O)N(C)C[C@H](OC)[C@H](C)CN(C(=O)Cc2cccnc2)[C@H](C)CO3)c1	none
C[C@H](CO)N1C[C@H](C)[C@H](CN(C)C(=O)Nc2ccc(C(F)(F)F)cc2)OCCCC[C@H](C)Oc2ccc(NS(=O)(=O)c3ccc(Cl)cc3)cc2C1=O	none (no result: IDH1 mut inh)
C[C@@H]1CN([C@@H](C)CO)C(=O)c2cc(N(C)C)ccc2O[C@H]1CN(C)S(=O)(=O)c1ccc(F)cc1	none
O=C(N[C@@H]1CC[C@@H](CCNS(=O)(=O)c2ccc(F)cc2)O[C@H]1CO)C1CCCC1	none
C[C@@H]1CN([C@H](C)CO)C(=O)c2c(c3ccccc3n2C)-c2ccccc2CO[C@@H]1CN(C)Cc1cccc(O)c1	Pf Dd2 growth -88 (no result: IDH1 mut inh)
C[C@@H]1CCCCO[C@@H](CN(C)S(=O)(=O)c2ccc(Cl)cc2)[C@@H](C)CN([C@@H](C)CO)C(=O)c2cc(NS(=O)(=O)c3ccccc3)ccc2O1	none (no result: IDH1 mut inh)
C[C@@H]1CN([C@@H](C)CO)C(=O)c2cccc(NC(=O)CCCCCC(=O)Nc3ccccc3N)c2O[C@H]1CN(C)CC1CC1	Pf Dd2 growth -85 (no result: IDH1 mut inh)
C[C@@H]1CN([C@H](C)CO)C(=O)c2cccc(NC(=O)CCCCCC(=O)Nc3ccccc3N)c2O[C@@H]1CN(C)S(=O)(=O)c1ccc(F)cc1	none (no result: IDH1 mut inh)
COc1ccc(C#Cc2ccc([C@H]3[C@@H](CO)N4CCCCN(Cc5ccncc5)C[C@@H]34)cc2)cc1	none (no result: IDH1 mut inh)
COc1cccc(NC(=O)N2C[C@H](O)COC[C@@H]3O[C@H](CC(=O)N(C)C)CC[C@H]32)c1	none (no result: IDH1 mut inh, Pf Dd2 growth)
